Values after ≈ are worked out from the molar mass of the structure shown.
What was measured:
[1] = in vitro; conditions: rat, plasma
[2] = in vivo; conditions: CR-Han Wistar, rat, iv, 1 mg/kg
[3] = target: T1, Hexokinase-4 (Homo sapiens, UniProt P35557); test: Activation of His-tagged recombinant glucokinase expressed in Escherichia coli using [14C]-glucose substrate by […]
T1 sequence (P35557 whole entry): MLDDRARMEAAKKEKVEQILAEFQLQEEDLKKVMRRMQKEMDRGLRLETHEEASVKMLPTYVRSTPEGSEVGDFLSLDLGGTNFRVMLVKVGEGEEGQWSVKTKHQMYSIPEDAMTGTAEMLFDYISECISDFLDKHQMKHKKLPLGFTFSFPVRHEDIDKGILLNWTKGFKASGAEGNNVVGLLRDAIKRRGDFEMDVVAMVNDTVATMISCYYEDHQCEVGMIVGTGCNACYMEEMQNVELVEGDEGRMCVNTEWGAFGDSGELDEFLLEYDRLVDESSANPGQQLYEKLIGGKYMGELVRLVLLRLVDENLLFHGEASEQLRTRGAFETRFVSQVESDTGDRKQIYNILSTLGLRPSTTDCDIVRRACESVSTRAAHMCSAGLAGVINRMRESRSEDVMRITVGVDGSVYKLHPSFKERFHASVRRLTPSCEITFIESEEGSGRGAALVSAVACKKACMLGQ

[4] = Intrinsic clearance in dog hepatocytes measured per 10^6 cells; type: ADME, cell-based, Canis lupus familiaris, Liver, Hepatocyte
[5] = Clearance in dog; type: ADME, organism-based, Canis lupus familiaris; conditions: in vivo
[6] = Intrinsic clearance in rat hepatocytes measured per 10^6 cells; type: ADME, cell-based, Liver, Hepatocyte
[7] = Half life in dog; type: ADME, organism-based, Canis lupus familiaris; conditions: in vivo
[8] = Bioavailability in dog; type: ADME, organism-based, Canis lupus familiaris; conditions: in vivo
[9] = Percentage unbound in dog plasma; type: ADME, cell-free, Canis lupus familiaris
How it was run: (§1)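 Unbound fraction in plasma was measured by equilibrium dialysis and reported as percentage free.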

[10] = Intrinsic clearance in human hepatocytes measured per 10^6 cells; type: ADME, cell-based, Liver, Hepatocyte
[11] = Half life in rat; type: ADME, organism-based; conditions: in vivo
[12] = Solubility of the compound; type: physicochemical
[13] = Bioavailability in rat; type: ADME, organism-based; conditions: in vivo
[14] = Percentage unbound in human plasma; type: ADME, cell-free
How it was run: as §1

Row | fraction unbound [1] | clearance [2] [mL/min/kg] | EC50 [3] [nM] | Compound | also measured
1 | 0.0042 | 6.1 | – | COC[C@H](C)Oc1cc(O[C@@H](C)Cc2ccccc2OC)cc(C(=O)Nc2ccc(C(=O)O)cn2)c1 | –
2 | 0.0021 | 0.2 | – | CC(C)Oc1cc(Oc2ccccc2)cc(C(=O)Nc2ccc(C(=O)O)cn2)c1 | –
3 | 0.0035 | 0.6 | 150 | CC(C)Oc1cc(O[C@@H](C)c2ccccc2)cc(C(=O)Nc2ccc(C(=O)O)cn2)c1 | –
4 | 0.0016 | 0.8 | 110 | COC[C@H](C)Oc1cc(Oc2cccc(Cl)c2)cc(C(=O)Nc2ccc(C(=O)O)cn2)c1 | –
5 | 0.0109 | – | > 10000 | C[C@@H](Cc1ccccc1)Oc1cc(OC2CCOCC2)cc(C(=O)Nc2ccc(C(=O)O)cn2)c1 | –
6 | 0.0025 | 1 | 40 | COC[C@H](C)Oc1cc(O[C@@H](C)Cc2ccc(F)cc2)cc(C(=O)Nc2ccc(C(=O)O)cn2)c1 | –
7 | 0.0069 | 3.2 | 60 | COC[C@H](C)Oc1cc(Oc2ccc(OC)cc2)cc(C(=O)Nc2ccc(C(=O)O)cn2)c1 | –
8 | 0.001 | 1.6 | 100 | CC(C)Oc1cc(OC2Cc3ccccc3C2)cc(C(=O)Nc2ccc(C(=O)O)cn2)c1 | –
9 | 0.0122 | – | 400 | COC[C@H](C)Oc1cc(Oc2cccc(N(C)C)c2)cc(C(=O)Nc2ccc(C(=O)O)cn2)c1 | –
10 | 0.0023 | 0.1 | 90 | COC[C@H](C)Oc1cc(Oc2cc(F)cc(F)c2)cc(C(=O)Nc2ccc(C(=O)O)cn2)c1 | hepatocyte CLint [4]: < 1 µL/min/1e6 cells; clearance [5]: 5.2 mL/min/kg; hepatocyte CLint [6]: < 1 µL/min/1e6 cells; half-life [7]: 4.9 h; bioavailability [8]: > 100%; fraction unbound [9]: 0.0159; hepatocyte CLint [10]: < 1 µL/min/1e6 cells; half-life [11]: 15.8 h; solubility [12]: 841 µM (≈ 386 µg/mL); bioavailability [13]: 97%; fraction unbound [14]: 0.0055
11 | 0.0025 | 1.6 | 30 | COC[C@H](C)Oc1cc(O[C@@H](C)Cc2ccc(Cl)o2)cc(C(=O)Nc2ccc(C(=O)O)cn2)c1 | –
12 | 0.0021 | 0.2 | 180 | COC[C@H](C)Oc1cc(Oc2cccc(F)c2)cc(C(=O)Nc2ccc(C(=O)O)cn2)c1 | –
13 | 0.0055 | 0.4 | 160 | COC[C@H](C)Oc1cc(Oc2ccccc2)cc(C(=O)Nc2ccc(C(=O)O)cn2)c1 | –
14 | 0.004 | 1.9 | – | COC[C@H](C)Oc1cc(O[C@@H](C)Cc2ccccc2)cc(C(=O)Nc2ccc(C(=O)O)cn2)c1 | hepatocyte CLint [4]: < 1 µL/min/1e6 cells; hepatocyte CLint [6]: < 1 µL/min/1e6 cells; half-life [7]: 1.4 h; fraction unbound [9]: 0.0146; hepatocyte CLint [10]: < 1 µL/min/1e6 cells; half-life [11]: 4.5 h; fraction unbound [14]: 0.0044
15 | 0.0033 | 2.9 | 70 | COC[C@H](C)Oc1cc(OC[C@H](C)c2ccccc2)cc(C(=O)Nc2ccc(C(=O)O)cn2)c1 | –
16 | 0.001 | 1.1 | – | COC[C@H](C)Oc1cc(O[C@@H](C)Cc2cc(F)cc(F)c2)cc(C(=O)Nc2ccc(C(=O)O)cn2)c1 | –
17 | 0.0012 | 0.9 | – | COC[C@H](C)Oc1cc(Oc2ccc(Cl)cc2)cc(C(=O)Nc2ccc(C(=O)O)cn2)c1 | –
18 | 0.0042 | – | > 10000 | COCC(C)(C)Oc1cc(O[C@@H](C)Cc2ccccc2)cc(C(=O)Nc2ccc(C(=O)O)cn2)c1 | –
19 | 0.0023 | 3.3 | – | CC(C)Oc1cc(O[C@@H](C)Cc2ccccc2)cc(C(=O)Nc2ccc(C(=O)O)cn2)c1 | –
20 | 0.0738 | 8.2 | 60 | COC[C@H](C)Oc1cc(Oc2ccc(S(C)(=O)=O)cc2)cc(C(=O)Nc2ccc(C(=O)O)cn2)c1 | –
